Assay outcomes: PubChem, several laboratories
Shown are actives, neighbours in structure and some others; about 2.5% of the full set was active somewhere.
SENP1 FRET inh – human SENP1 catalytic domain inhibitors, primary screen, biochemical, FRET, uHTS; Sentrin-specific protease 1 (Homo sapiens), Q9P0U3; recombinant SENP1 catalytic domain, CyPet-SUMO1-YPet FRET cleavage; inhibition, % at 10 µM; 360,000 tested, 0.21% active; AID 624204, 2012;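 active = inhibition at least 30% at 10 µM, raw YFP signal under a set limit, fluorescence ratio 0.5 to 1.5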;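 note: 0% = enzyme with DMSO and 100% = no enzyme wells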
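Test system: recombinant human SENP1 catalytic domain, His6-tagged / Medium: pH 8 Tris buffer with EDTA, NaCl, BME, BSA, NP40, catalase / Also added: SUMO1 FRET substrate flanked by Cypet and Ypet, 25 nM / Times: 50 min reaction at room temperature / Signal: FRET, CFP and YFP emission / Control set: no-enzyme low control and enzyme-plus-DMSO high control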
NadD block – inhibitors of S. aureus NadD, primary screen, biochemical, colorimetric, uHTS; Nicotinate-nucleotide adenylyltransferase NadD (Staphylococcus aureus N315); inhibition, % at 20 µM; purified NadD enzyme, colorimetric absorbance read-out; 360,000 tested, 0.78% active; in the data active = inhibition above about 26%
ABHD5-PLIN5 inh – ABHD5-PLIN5 interaction inhibitors, primary screen, cell lysate, split luciferase complementation, luminescence. Perilipin-5 (Homo sapiens) + 1-acylglycerol-3-phosphate O-acyltransferase ABHD5 (Homo …. Split G. princeps luciferase complementation, 4 h. inhibition, % at 4 µM. 360,000 tested, 0.78% active. AID 602281, 2012;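 active = inhibition above the mean inhibition across every tested compound plus 3 SD, cut at about 22% in these data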;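 note: 0% = DMSO only wells and the 100% control is not disclosed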
Target sequence (Q00G26 whole entry, looked up): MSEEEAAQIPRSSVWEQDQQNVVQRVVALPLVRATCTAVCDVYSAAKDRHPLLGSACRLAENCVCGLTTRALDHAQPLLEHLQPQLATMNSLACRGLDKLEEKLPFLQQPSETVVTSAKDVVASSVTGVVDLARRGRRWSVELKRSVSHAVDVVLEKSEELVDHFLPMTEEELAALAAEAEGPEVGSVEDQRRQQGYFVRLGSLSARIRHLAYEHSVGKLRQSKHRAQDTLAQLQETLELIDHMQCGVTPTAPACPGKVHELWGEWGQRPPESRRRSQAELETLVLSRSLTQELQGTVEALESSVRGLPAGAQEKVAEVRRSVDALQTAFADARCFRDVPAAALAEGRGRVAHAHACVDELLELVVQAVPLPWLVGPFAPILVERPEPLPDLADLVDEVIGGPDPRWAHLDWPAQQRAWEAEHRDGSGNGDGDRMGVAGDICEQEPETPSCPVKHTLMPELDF
Target sequence (Q8WTS1 whole entry, looked up): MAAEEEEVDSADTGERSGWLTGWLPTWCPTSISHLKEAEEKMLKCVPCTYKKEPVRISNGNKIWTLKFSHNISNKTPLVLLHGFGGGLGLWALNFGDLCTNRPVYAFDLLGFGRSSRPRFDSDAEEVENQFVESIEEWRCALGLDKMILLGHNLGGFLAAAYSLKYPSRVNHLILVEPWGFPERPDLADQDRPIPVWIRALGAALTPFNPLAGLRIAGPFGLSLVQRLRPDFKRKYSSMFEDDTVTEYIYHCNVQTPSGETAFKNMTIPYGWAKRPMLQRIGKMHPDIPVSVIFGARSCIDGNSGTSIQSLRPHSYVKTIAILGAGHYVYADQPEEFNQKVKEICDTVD
GRK2 inh – compounds blocking aptamer binding on GRK2 – biochemical, human GRK2, bead flow cytometry, HTS, primary screen | inhibition of aptamer binding, % at 10 µM | 330,000 tested, 0.59% active | FAM-aptamer displacement from GRK2 | Beta-adrenergic receptor kinase 1 (Homo sapiens), P25098;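 active = inhibition of aptamer binding above 40%, roughly 3 SD of noise, on plates passing a quality check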;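 note: median bead fluorescence of bound FAM aptamer so fluorescent compounds give negative values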
B2AR ag – beta2AR agonists driving receptor internalization, primary screen, cell-based, FAP fluorogen, flow cytometry; Am2.2-beta2AR cells; response, % (concentration not given with the values); 340,000 tested, 0.43% active; AID 504454, 2011; Beta-2 adrenergic receptor (Homo sapiens), P07550;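 active = response above a set limit, near 3 SD of response in nonfluorescent compounds, cut at about 42% in these data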
GRK2 CP1 – GRK2 aptamer-displacing inhibitors, retest, confirmation, biochemical, cherry pick 1, bead flow cytometry; shares compounds with GRK2 inh; bead-bound GRK2, FAM-aptamer displacement; aptamer displacement, % at 10 µM; 2,000 tested, 4% active; AID 504451, 2011;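 active = aptamer displacement above 40%, near three times the noise of non-fluorescent compounds, on plates passing quality checks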;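 note: negative values mostly reflect intrinsic compound fluorescence rather than true enhancement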
Aptamer quench 1 – counter-screen for GRK2 aptamer inhibitors: fluorescent aptamer quenchers; shares compounds with GRK2 inh; Fluorescent RNA aptamer beads, quenching, flow cytometry; stronger effect = higher value; 110 tested, under 10 active; fluorescence change (kMESF span), kMESF (concentration not given with the values); AID 504521;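 active = compounds whose bead fluorescence drops by more than 37 kMESF across the dose range, marking them as dye quenchers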
FAM quench CP1 – counter-screen for GRK2 aptamer inhibitors: fluorescent aptamer quenchers; shares compounds with GRK2 inh; Carboxyfluorescein RNA aptamer on beads, flow cytometry quenching; stronger effect = lower value; fluorescence response (% of DMSO), % at 10 µM; 2,000 tested, under 10 active; AID 504580;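 active = compounds that quench the bead-bound fluorescent RNA probe, cutting fluorescence to under half of the solvent control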;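 note: counterscreen run without GRK2 so only probe quenching by compound is measured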
GRK2 confirm 2 – GRK2 aptamer-displacing inhibitors, hit retest, confirmation, biochemical, cherry pick 2, bead flow cytometry. 360 tested, under 10 active. shares compounds with GRK2 inh. inhibition of aptamer binding, % at 10 µM. bead-bound GRK2, FAM-aptamer displacement;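 active = inhibition of aptamer binding above 40%, about triple the noise seen with nonglowing compounds, on plates passing quality control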;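 note: negative values mostly come from compounds that fluoresce themselves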
FAM quench SP – aptamer fluorescence quenching in GRK2 counter-screen | AID 588494 | fluorescence response vs DMSO, % at 10 µM | carboxyfluorescein RNA aptamer beads, flow cytometry quenching; stronger effect = lower value | shares compounds with GRK2 inh | 360 tested, under 10 active;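 active = response vs DMSO under 50%, meaning signal dropped by over half, treated as fluorescence quencher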;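 note: labelled aptamer on streptavidin beads without GRK2 as a quench counter-screen; 100% = bead fluorescence of DMSO wells and lower means quenching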
An asterisk follows results filed as active; · = no result shown.

SMILES	SENP1 FRET inh	NadD block	ABHD5-PLIN5 inh	GRK2 inh	B2AR ag	GRK2 CP1	FAM quench CP1	others
O=C(Nc1cc(C(=O)N2CCOCC2)cc(C(=O)N2CCOCC2)c1)c1cc(F)c(F)cc1Cl	1	-5	1	27	-5	-2	103
CC1CCCCN1C(=S)NC(=O)c1cc(Br)ccc1Cl (centres undefined)	0	3	-6	2	-4	·	·
COc1ccc(OC)c(NC(=O)Cc2c(C(=O)O)n(C)c3ccccc23)c1	0	-3	-11	47*	1	·	·	GRK2 confirm 2=22;FAM quench SP=99
Cc1ccc(/C=N/NC(=O)c2cc3c(ccc4ccccc43)o2)o1	-6	0	3	·	11	·	·
CCC(C)NC(=O)NC(=O)CSc1nnc(-c2ccccc2F)n1C1CC1 (centres undefined)	0	4	-7	49*	5	1	106
CC1(C(=O)NCc2ccccc2)CCC(=O)N1CCOc1ccccc1 (centres undefined)	0	-7	0	·	·	·	·
O=C(Nc1nc(-c2cccc3ccccc23)cs1)c1ccc2c(c1)S(=O)(=O)c1ccccc1C2=O	8	29	-2	2	9	·	·
Cn1c(N2CCN(C(c3ccccc3)c3ccccc3)CC2)nc2ccccc21	-1	3	5	98*	17	-2	151
Cc1oc(-c2cccc(Cl)c2)nc1CN1CCCC(C(=O)NCc2ccco2)C1 (centres undefined)	0	-1	6	0	-14	1	101
O=C(Nc1cc(S(=O)(=O)Nc2ccc(Cl)cc2)ccc1N1CCCCC1)c1ccc(F)cc1	-4	15	-4	0	8	·	·
CCNC(=S)Nc1ccc(OCc2nc3ccccc3s2)cc1	1	7	-12	·	7	·	·
Cc1cc(C)c(C)c(S(=O)(=O)N2CCN(C(=O)c3cc(S(=O)(=O)N4CCOCC4)ccc3F)CC2)c1C	0	-6	-5	1	3	-1	102
Cc1ccc2[nH]c(-c3ccccc3)c(CN(C)C)c(=O)c2c1	1	0	5	29	-13	-5	98
O=C(C[n+]1cccc(C(=O)N/N=C/c2ccc(Br)cc2)c1)c1ccccc1	1	-9	-7	89*	6	-4	102
COc1cc(SC)ccc1C(=O)Nc1c(C)cccc1C	3	-9	1	0	2	·	·
CN(C)CCCNC1=CC(=O)CC(c2ccccc2)C1 (centres undefined)	0	2	-5	80*	5	-1	104
CN(Cc1ccccc1)C(=O)c1cccc(NC(=O)c2ccco2)c1	0	-4	-7	4	-15	1	104
Cc1cc(C)cc(C(=O)NCC(=O)OCC(=O)NCC(F)(F)F)c1	0	-5	2	96*	8	3	100
O=C(c1cccc(S(=O)(=O)N2CCc3ccccc32)c1)N1CCN(c2ccccn2)CC1	3	0	-1	2	-9	0	97
COc1cccc(/C=N/Nc2nc(-c3cccnc3)nc3ccccc23)c1	-5	1	3	3	9	·	·
CN(Cc1nc2ccccc2[nH]1)C(=O)C1CCC(=O)N(CCc2cccc(F)c2)C1 (centres undefined)	0	-7	4	3	2	0	103
O=C(NCc1ccccc1)c1cccc(NC(=O)c2ccccc2)c1	1	-4	7	·	-8	2	103
CC(=O)c1c(C(C)=O)c(C)n(-c2ccc(C(=O)O)cc2)c1C	1	7	-6	0	3	·	·
COc1ccccc1N1CCN(/N=C/c2ccc(Cl)c([N+](=O)[O-])c2)CC1	2	0	0	100*	9	1	98
CSCC[C@H](NC(=O)COc1ccc(Cl)cc1)c1nc2ccccc2[nH]1	-2	-2	2	98*	-6	1	94
SMILES	SENP1 FRET inh	NadD block	ABHD5-PLIN5 inh	GRK2 inh	B2AR ag	GRK2 CP1	FAM quench CP1	others
CC1Cc2ccccc2N1C(=O)CSc1nncs1 (centres undefined)	-1	0	11	75*	-1	-2	99
Cc1ccccc1-c1nc(CS(=O)(=O)CC(=O)NCc2ccc3c(c2)OCO3)c(C)o1	0	-1	-2	83*	-8	0	89	GRK2 confirm 2=11;FAM quench SP=97
COC(=O)CNC(=O)COC(=O)/C=C/c1ccccc1[N+](=O)[O-]	-3	0	2	0	-4	·	·
COCCNC(=O)C1(C)CCN(Cc2csc(-c3ccc(Cl)cc3)n2)C1 (centres undefined)	2	3	3	·	·	·	·
COc1ccc(OC)c(NC(=O)COC(=O)Cc2ccc(Br)cc2)c1	3	-8	1	0	-5	·	·
O=C(NCc1ccccn1)C1CCCN(Cc2cnn(-c3ccccc3)c2-n2cccc2)C1 (centres undefined)	-3	3	-2	0	-7	1	102
CC(=O)COc1coc(CN2CCN(c3ccc(F)cc3)CC2)cc1=O	0	-5	11	99*	-1	19	96
Cc1ccc(C)c(NC(=O)c2cnn3ccccc23)c1	-1	-4	-2	28	-13	-1	101
CS(=O)(=O)c1nc(-c2cccs2)cc(C(F)(F)F)n1	·	·	·	0	·	·	·
Cc1ccc(C(CNS(=O)(=O)c2ccccc2)N2CCN(C)CC2)cc1 (centres undefined)	0	-4	11	0	13	·	·	GRK2 confirm 2=6;FAM quench SP=99
Cc1n[nH]c(=O)n1-c1ccc(C(C)(C)C)cc1	-1	5	-12	0	4	·	·
CC(C)Oc1ccc(C(=O)Nc2c3c(nn2C(C)(C)C)CS(=O)(=O)C3)cc1	2	-7	5	1	2	·	·
CC1CCC2(CC1)NC(=O)N(NC(=O)c1cc3ccccc3o1)C2=O (centres undefined)	0	-2	9	3	-2	·	·
